{
  "source": "paper PMC3268052",
  "about": "(Journal of Molecular Biology, 2011)",
  "key": {"PKR [1]": {"biological_target": "T1, PKR (Homo sapiens, UniProt P19525)", "T1 sequence (P19525 whole entry)": "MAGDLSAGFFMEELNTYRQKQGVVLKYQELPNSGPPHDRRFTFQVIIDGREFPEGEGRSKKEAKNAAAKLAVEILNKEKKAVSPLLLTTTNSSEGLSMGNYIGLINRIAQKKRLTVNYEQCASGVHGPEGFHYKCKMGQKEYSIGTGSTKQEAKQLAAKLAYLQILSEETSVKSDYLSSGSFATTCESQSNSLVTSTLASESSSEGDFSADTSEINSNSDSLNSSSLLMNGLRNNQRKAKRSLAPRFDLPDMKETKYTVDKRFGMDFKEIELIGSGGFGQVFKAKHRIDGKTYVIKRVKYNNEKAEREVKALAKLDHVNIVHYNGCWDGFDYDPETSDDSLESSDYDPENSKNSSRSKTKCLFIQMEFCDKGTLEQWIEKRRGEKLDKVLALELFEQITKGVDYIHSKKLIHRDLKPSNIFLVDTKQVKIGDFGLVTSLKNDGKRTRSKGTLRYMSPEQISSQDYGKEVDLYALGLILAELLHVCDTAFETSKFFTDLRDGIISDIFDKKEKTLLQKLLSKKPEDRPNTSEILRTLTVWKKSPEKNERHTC", "assay": "analytical ultracentrifugation", "details": "cited from earlier work"}, "PKR [2]": {"biological_target": "T1, PKR", "type": "binding", "outline": "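PKR was purified via heparin–Sepharose then hydroxyapatite and titrated into 15 nM BODIPY-labeled heparin oligosaccharides (dp2–dp8) in AU75 buffer, pH 7.5, 20 °C; NaCl was raised to 100 or 125 mM where noted. Excitation 488 nm and emission 515 nm, 6 nm bandwidths. Each point averages three 5-s background-corrected reads, with 5 min equilibration. Kd came from a hyperbolic fit, and fold-difference is the ratio of Kd values.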"}, "PKR [3]": {"biological_target": "T1, PKR", "assay": "PKR autophosphorylation activation assay", "type": "biochemical", "details": "100 nM PKR, P50 buffer, 0.4 mM ATP, 20 min, 32 °C", "outline": "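Autophosphorylation of 100 nM PKR with heparin oligosaccharide activators over a concentration range. P50 buffer: 20 mM Hepes pH 7.5, 50 mM KCl, 5 mM MgCl2, 0.1 mM TCEP. Reactions contained 0.4 mM ATP plus 2 μCi [γ-32P]ATP and ran 20 min at 32 °C. Background autophosphorylation without activator and a 40-bp dsRNA (100 nM) served as references.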"}, "PKR [4]": {"biological_target": "T1, PKR", "details": "cited from earlier work"}, "PKR [5]": {"biological_target": "T1, PKR", "assay": "Sedimentation velocity", "type": "binding", "details": "for s(P2H2) / s(PH): uncorrected"}, "PKR [6]": {"biological_target": "T1, PKR", "assay": "Fluorescence anisotropy competition of bdp8 with unlabeled dp8", "type": "binding", "details": "competition of 500 nM bdp8 + 500 nM PKR with unlabeled ligand", "outline": "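Unlabeled heparin oligosaccharide was titrated against 500 nM BODIPY-labeled oligosaccharide plus 500 nM PKR. Run in AU75 buffer (75 mM NaCl, 20 mM Hepes, 0.1 mM EDTA, 0.1 mM TCEP, pH 7.5) at 20 °C. Anisotropy read at excitation 488 nm and emission 515 nm, with 5 min equilibration between points. The competition curve was fitted to yield Kd, which sets the fixed β11 value.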"}, "[7]": {"biological_target": "the molecule itself", "assay": "sedimentation velocity analytical ultracentrifugation"}, "[8]": {"details": "Model A with L22 fixed equal to L20, SV"}},
  "note": "Where two headings read alike, the source gives them in different places.",
  "data": [
    {"molecule": "PKR (from UniProt P19525)", "values": [
      {"measurement": "Kd", "setting": "PKR [1]", "result": 500, "unit": "µM"}
    ]},
    {"molecule": "heparin disaccharide [dp2]", "values": [
      {"measurement": "Fold weaker binding affinity than dp8", "setting": "PKR [2]", "result": "~150", "unit": "fold"},
      {"measurement": "Kd", "setting": "PKR [2]; BODIPY-labeled oligosaccharide, 75 mM NaCl", "result": "32.6 ± 7.4", "unit": "µM"}
    ]},
    {"molecule": "heparin hexasaccharide [dp6]", "values": [
      {"measurement": "Activation of PKR autophosphorylation", "setting": "PKR [3]", "result": "stimulated"},
      {"measurement": "Activation of PKR, relative activity in earlier studies", "setting": "PKR [4]", "result": "considerably less active than dp8"}
    ]},
    {"molecule": "heparin octasaccharide [dp8]", "values": [
      {"measurement": "Enhancement of PKR dimerization affinity", "setting": "PKR [5]", "result": "about 4 fold"},
      {"measurement": "g(s*) peak maximum", "setting": "PKR [5]; 60 μM dp8, 2 μM PKR", "result": "~ 4.0 S"},
      {"measurement": "g(s*) peak maximum", "setting": "PKR [5]; 60 μM dp8, 16 μM PKR", "result": "about 4.4 S"},
      {"measurement": "s(P2H2)", "setting": "PKR [5]; [8]", "result": 6.21, "unit": "Svedbergs"},
      {"measurement": "s(PH)", "setting": "PKR [5]; [8]", "result": 4.14, "unit": "Svedbergs"},
      {"measurement": "s(P2H2)", "setting": "PKR [5]; Model A, SV", "result": 5.98, "unit": "Svedbergs"},
      {"measurement": "s(PH)", "setting": "PKR [5]; Model A, SV", "result": 3.98, "unit": "Svedbergs"},
      {"measurement": "Frictional ratio f/f0 of PKR upon binding of dp8", "setting": "PKR [5]; decrease from 1.56 for free PKR monomer", "result": 1.47},
      {"measurement": "Kd", "setting": "PKR [2]; 15 nM labeled heparin oligosaccharide, 75 mM NaCl, 20 °C, hyperbolic fit", "result": 0.224, "unit": "µM"},
      {"measurement": "Kd", "setting": "PKR [2]; 100 mM NaCl", "result": "2.61 ± 0.05", "unit": "µM"},
      {"measurement": "Kd", "setting": "PKR [2]; 125 mM NaCl", "result": "19 ± 1.9", "unit": "µM"},
      {"measurement": "Activation of PKR autophosphorylation", "setting": "PKR [3]", "result": "stimulated"},
      {"measurement": "Kd", "setting": "PKR [6]", "result": "0.262 ± 0.021", "unit": "µM"}
    ]},
    {"molecule": "PKR (protein) AGDLSAGFFMEELNTYRQKQGVVLKYQELPNSGPPHDRRFTFQVIIDGREFPEGEGRSKKEAKNAAAKLAVEILNKEKKAVSPLLLTTTNSSEGLSMGNYIGLINRIAQKKRLTVNYEQCASGVHGPEGFHYKCKMGQKEYSIGTGSTKQEAKQLAAKLAYLQILSEETSVKSDYLSSGSFATTCESQSNSLVTSTLASESSSEGDFSADTSEINSNSDSLNSSSLLMNGLRNNQRKAKRSLAPRFDLPDMKETKYTVDKRFGMDFKEIELIGSGGFGQVFKAKHRIDGKTYVIKRVKYNNEKAEREVKALAKLDHVNIVHYNGCWDGFDYDPETSDDSLESSDYDPENSKNSSRSKTKCLFIQMEFCDKGTLEQWIEKRRGEKLDKVLALELFEQITKGVDYIHSKKLIHRDLKPSNIFLVDTKQVKIGDFGLVTSLKNDGKRTRSKGTLRYMSPEQISSQDYGKEVDLYALGLILAELLHVCDTAFETSKFFTDLRDGIISDIFDKKEKTLLQKLLSKKPEDRPNTSEILRTLTVWKKSPEKNERHTC", "values": [
      {"measurement": "Kd", "setting": "[7]", "result": 404, "unit": "µM"}
    ]}
  ]
}
